Assay results published in ChEMBL document CHEMBL5096231, “Covalently Conjugated NOD2/TLR7 Agonists Are Potent and Versatile Immune Potentiators” (J Med Chem, 2022).
Active and inactive are the calls of the source. No cut-off for these calls is given here.

Experiments:
[1] = test system: RAW-Blue; experiment: Activation of NF-kappaB transcriptional activity in mouse RAW-Blue cells expressing NOD2 and TLR7 at 1 uM incubated for 18 hrs by quanti-blue/SEAP-based spectrophotometry analysis; type: cell-based; conditions: filed as activator
Procedure, shortened: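 RAW-Blue cells pretreated 1 h with NOD2 antagonist SG84 (5 μM), TLR7 antagonist M5049 (1 μM), both, or neither, then given compound or 0.1% DMSO vehicle; 18 h at 37 °C, 5% CO2 in growth medium without Normocin/Zeocin. Supernatant mixed with QUANTI-Blue for 2 h at 37 °C, SEAP read at 630 nm. Activity relative to vehicle; three independent experiments, mean ± SEM.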

[2] = test system: K562; experiment: Cytotoxicity against human K562 cells cocultured with human PBMC cells assessed as inhibition of cell proliferation at 1 uM incubated with PBMC cells for 18 hrs followed by co-incubation with K562 cells for 4 hrs by SYTOX blue staining based flow cytometric analysis; type: functional
Procedure, shortened: (§1)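 Human PBMCs (Ficoll-isolated, healthy donors) pretreated 18 h in duplicate with compound (1 nM–1 μM) or 0.1% DMSO. CFSE-labelled K562 or MEC1 target cells then added, effector:target 40:1, 4 h at 37 °C. Sytox blue staining, flow cytometry; CFSE+Sytox+ cells counted as dead. Expressed relative to vehicle; three independent experiments, mean ± SEM.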

[3] = test system: MEC1; experiment: Cytotoxicity against human MEC1 cells cocultured with human PBMC cells assessed as inhibition of cell proliferation at 1 uM incubated with PBMC cells for 18 hrs followed by co-incubation with MEC-1 cells for 4 hrs by SYTOX blue staining based flow cytometric analysis; type: functional; procedure, shortened: as §1
[4] = Induction of activation of human CD56+ CD3- NK cells co-cultured with human PBMC cells assessed as increase in CD69 expression at 1 uM incubated for 24 hrs by flow cytometry analysis (reference value: 2.7%); type: functional, Natural killer cell
[5] = Induction of activation of human CD56+ CD3- NK cells co-cultured with human PBMC cells assessed as increase in CD107a expression at 1 uM incubated for 24 hrs by flow cytometry analysis (reference value: 1.5%); type: functional, Natural killer cell
[6] = Induction of activation of human CD56+ CD3- NK cells co-cultured with human PBMC cells assessed as increase in IFN-gamma expression at 1 uM incubated for 24 hrs by flow cytometry analysis (reference value: 0.04%); type: functional, Natural killer cell
[7] = (§2) Induction of mouse ovalbumin specific CD4+ T cell activation assessed as increase in CD25 expression at 1 uM preincubated for 18 hrs with mouse BDMC cells in presence of ovalbumin followed by washout and further coincubated with CD4+ T cells and measured after 72 hrs by flow cytometry analysis (reference value: 10.9%); type: functional, CD4+ve Th
Procedure, shortened: (§3)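 C57BL/6 BMDCs (GM-CSF 7 days, >90% CD11c+) pulsed 18 h with 1 μM compound, LPS 1 μg/mL or 0.1% DMSO plus OVA 50 μg/mL, washed. 1 × 10^4 BMDCs cocultured 72 h with 5 × 10^4 CFSE-labelled OT-II CD4+ or OT-I CD8+ T cells. Flow: live Thy1.2+ CD4+ or CD8+ cells scored as CD25+ CFSElow. Duplicates of two experiments.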

[8] = as §2, with “specific CD8-positive” for “specific CD4+”, “value: 12.6%)” for “value: 10.9%)”; type: functional; procedure, shortened: as §3
[9] = test system: CD4+ve Th; experiment: Induction of mouse ovalbumin specific CD4+ T cell activation assessed as increase in IL-6 expression at 1 uM preincubated for 18 hrs with mouse BDMC cells in presence of ovalbumin followed by washout and further coincubated with CD4+ T cells and measured after 72 hrs; type: functional, cell-based
Procedure, shortened: (§4)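 Supernatants taken after the 72 h coculture of washed BMDCs (18 h pretreatment with 1 μM compound, LPS 1 μg/mL or vehicle, plus OVA 50 μg/mL) with OT-II CD4+ or OT-I CD8+ T cells. Cytokines measured by mouse Th1/Th2/Th17 cytometric bead array. Duplicates of two independent experiments, mean ± SEM.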

[10] = test system: CD4+ve Th; experiment: Induction of mouse ovalbumin specific CD4+ T cell activation assessed as increase in IL-17A expression at 1 uM preincubated for 18 hrs with mouse BDMC cells in presence of ovalbumin followed by washout and further coincubated with CD4+ T cells and measured after 72 hrs; type: functional, cell-based; procedure, shortened: as §4
[11] = test system: CD4+ve Th; experiment: Induction of mouse ovalbumin specific CD4+ T cell activation assessed as increase in TNF expression at 1 uM preincubated for 18 hrs with mouse BDMC cells in presence of ovalbumin followed by washout and further coincubated with CD4+ T cells and measured after 72 hrs; type: functional, cell-based; procedure, shortened: as §4
[12] = test system: CD4+ve Th; experiment: Induction of mouse ovalbumin specific CD4+ T cell activation assessed as increase in IFN-gamma expression at 1 uM preincubated for 18 hrs with mouse BDMC cells in presence of ovalbumin followed by washout and further coincubated with CD4+ T cells and measured after 72 hrs; type: functional, cell-based; procedure, shortened: as §4
[13] = test system: CD8-positive T cell; experiment: Induction of mouse ovalbumin specific CD8-positive T cell activation assessed as increase in IL-6 expression at 1 uM preincubated for 18 hrs with mouse BDMC cells in presence of ovalbumin followed by washout and further coincubated with CD4+ T cells and measured after 72 hrs; type: functional, cell-based; procedure, shortened: as §4
[14] = test system: CD8-positive T cell; experiment: Induction of mouse ovalbumin specific CD8-positive T cell activation assessed as increase in IL-17A expression at 1 uM preincubated for 18 hrs with mouse BDMC cells in presence of ovalbumin followed by washout and further coincubated with CD4+ T cells and measured after 72 hrs; type: functional, cell-based; procedure, shortened: as §4
[15] = test system: CD8-positive T cell; experiment: Induction of mouse ovalbumin specific CD8-positive T cell activation assessed as increase in TNF expression at 1 uM preincubated for 18 hrs with mouse BDMC cells in presence of ovalbumin followed by washout and further coincubated with CD4+ T cells and measured after 72 hrs; type: functional, cell-based; procedure, shortened: as §4
[16] = test system: CD8-positive T cell; experiment: Induction of mouse ovalbumin specific CD8-positive T cell activation assessed as increase in IFN-gamma expression at 1 uM preincubated for 18 hrs with mouse BDMC cells in presence of ovalbumin followed by washout and further coincubated […] and measured after 72 hrs; type: functional, cell-based; procedure, shortened: as §4
[17] = Cytotoxicity against HEK-Blue hNOD2 cells assessed as reduction in metabolic activity at 10 uM incubated for 18 hrs by MTS assay; type: toxicity, cell-based; conditions: human, hek-blue hnod2, 18 h
Procedure, shortened: (§5)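 Cells (HEK-Blue NOD2, RAW-Blue or freshly isolated human PBMCs) seeded in duplicate and exposed to 10 μM compound or 0.1% DMSO vehicle for 18 h at 37 °C, 5% CO2. Metabolic activity then measured by CellTiter 96 AQueous One (MTS) assay.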

[18] = Cytotoxicity against mouse RAW-Blue cells assessed as reduction in metabolic activity at 10 uM incubated for 18 hrs by MTS assay; type: toxicity, cell-based; procedure, shortened: as §5
[19] = Cytotoxicity against human PBMC cells assessed as reduction in metabolic activity at 10 uM incubated for 18 hrs by MTS assay; type: toxicity, cell-based; procedure, shortened: as §5

With `CCCCOc1nc(N)c2nc(O)n(Cc3ccc(C(=O)NCCCCCC(=O)Oc4ccc(/C=C/C(=O)NCC(=O)N[C@H](C(=O)N[C@H](CCC(=O)OCC)C(=O)OCC)C(C)C)cc4OC)cc3)c2n1` the Activity [1] was “Active”, the Activity [2] was “Active” and the Activity [3] was “Active”. For the same molecule, the Activity [4] was 93%, the Activity [5] was 8.6% and the Activity [6] was 21%. The Activity [7] was 29.5%, the Activity [8] was 44.7% and the Activity [9] was “Active”. For the same molecule, the Activity [10] was “Active”, the Activity [11] was “Active” and the Activity [12] was “Active”. The Activity [13] was “Active”, the Activity [14] was “Active” and the Activity [15] was “Active”. The Activity [16] was “Active”, the Activity [17] was “Non-Toxic” and the Activity [18] was “Non-Toxic”. For the same molecule, the Activity [19] was “Non-Toxic”.
In the case of `CCCCOc1nc(N)c2nc(O)n(Cc3ccc(C(=O)O)cc3)c2n1`, the Activity [4] is reported as 3.3%, the Activity [5] is reported as 1.7% and the Activity [6] is reported as 0.05%. The Activity [7] was 25.8%, the Activity [8] was 17.6% and the Activity [17] was “Non-Toxic”. The Activity [18] was “Non-Toxic” and the Activity [19] was “Non-Toxic”.
